Laboratory results: ChEMBL document CHEMBL4616671, “Identification of N-Phenyl-7H-pyrrolo[2,3-d]pyrimidin-4-amine Derivatives as Novel, Potent, and Selective NF-κB Inducing Kinase (NIK) Inhibitors for the Treatment of Psoriasis” (J Med Chem, 2020)

Tests used:
[1] = molecular target: T1, Mitogen-activated protein kinase kinase kinase 14 (Homo sapiens, UniProt Q99558); test: Inhibition of recombinant N-terminal GST-fused human NIK (319 to 947 residues) expressed in baculovirus expression system incubated for 120 mins in presence of ATP by ADP-glo based luminescence assay
Method in brief: (§1)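 ADP-Glo luminescence assay with recombinant human MAP3K14. Buffer: Tris pH 7.5, 2 mM DTT, 2 mM MgCl₂, 100 µM Na₃VO₄, 0.02 mg/mL BSA, 5% DMSO; ATP 10 µM. Reaction 120 min at room temperature; ADP-Glo reagent 40 min, then detection reagent 40 min. Mean ± SD from two independent experiments.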
Target sequence in this assay (Q99558 whole entry, the tested form may be a part): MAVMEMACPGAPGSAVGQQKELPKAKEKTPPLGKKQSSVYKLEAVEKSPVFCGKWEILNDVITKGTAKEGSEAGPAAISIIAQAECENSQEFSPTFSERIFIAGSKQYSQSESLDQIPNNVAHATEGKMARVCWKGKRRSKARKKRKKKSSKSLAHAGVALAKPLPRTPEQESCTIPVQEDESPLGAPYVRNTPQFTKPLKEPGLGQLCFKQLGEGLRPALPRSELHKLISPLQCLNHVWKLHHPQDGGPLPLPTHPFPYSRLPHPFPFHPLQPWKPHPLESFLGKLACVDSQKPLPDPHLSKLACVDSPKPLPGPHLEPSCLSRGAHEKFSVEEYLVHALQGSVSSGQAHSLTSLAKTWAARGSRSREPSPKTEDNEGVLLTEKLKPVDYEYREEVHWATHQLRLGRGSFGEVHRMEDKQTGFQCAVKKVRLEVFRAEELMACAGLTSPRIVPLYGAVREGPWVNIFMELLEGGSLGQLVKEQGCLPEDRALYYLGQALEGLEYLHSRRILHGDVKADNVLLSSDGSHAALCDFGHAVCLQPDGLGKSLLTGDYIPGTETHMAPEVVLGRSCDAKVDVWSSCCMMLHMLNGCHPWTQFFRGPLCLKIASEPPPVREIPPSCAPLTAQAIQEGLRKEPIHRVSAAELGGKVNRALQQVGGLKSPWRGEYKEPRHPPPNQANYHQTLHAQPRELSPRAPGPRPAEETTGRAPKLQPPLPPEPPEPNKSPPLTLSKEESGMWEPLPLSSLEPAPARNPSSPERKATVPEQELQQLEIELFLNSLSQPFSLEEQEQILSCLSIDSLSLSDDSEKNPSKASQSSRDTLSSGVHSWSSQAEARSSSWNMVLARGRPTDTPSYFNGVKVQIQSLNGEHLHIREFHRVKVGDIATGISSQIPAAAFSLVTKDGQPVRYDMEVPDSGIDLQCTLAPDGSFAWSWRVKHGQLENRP

J774 = test: Antiinflammatory activity in mouse J774 cells assessed as inhibition of LPS-induced NO production at 1 uM preincubated for 2 hrs followed by LPS stimulation and measured after 22 hrs by Griess reagent based assay relative to control; assay type: functional
Method in brief: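 J774 macrophages seeded at 2*10^4 cells/mL, 24 h at 37 °C 5% CO₂; compound in DMSO at 1 µM, 3 replicate wells, 2 h pre-incubation, then LPS at 1 ug/mL final for 22 h. Supernatant nitrite read with Griess reagent at 540 nm against a sodium nitrite standard curve. Inhibition % = (model − compound)/(model − control) NO ×100; mean ± SD, three independent experiments.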

T-cell [2] = test: Antiinflammatory activity in mouse T cells assessed as inhibition of conA-induced induced T cell proliferation at 2 uM incubated for 48 hrs by CCK8 assay relative to control; assay type: functional
T-cell [3] = test: Antiinflammatory activity in mouse T cells assessed as inhibition of conA-induced induced T cell proliferation at 0.4 uM incubated for 48 hrs by CCK8 assay relative to control; assay type: functional
[4] = Elimination half life in dog liver microsomes incubated for 10 mins followed by potassium phosphate buffer addition and measured after 5 to 60 mins by LC-MS/MS analysis; assay type: ADME, Canis lupus familiaris, Microsome; conditions: read-out: beta t1/2
Method in brief: (§2)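 Rat, dog, monkey or human liver microsomes pre-incubated with compound at 37 °C for 10 min; reaction started after pre-warming and stopped at 5, 15, 30, 60 min with chilled quench containing tolbutamide and labetalol. No-cofactor control in 100 mM potassium phosphate for 60 min. LC-MS/MS analysis; first-order fit: k = −slope, T1/2 = 0.693/k, CLint = k/microsomal protein concentration.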

[5] = Intrinsic hepatic clearance in dog; assay type: ADME, Canis lupus familiaris; conditions: in vivo
Method in brief: (§3)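 Scaled from microsomal intrinsic clearance: CLint,in vitro × microsomal protein per g liver × liver weight per kg body weight.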

[6] = Intrinsic hepatic clearance in rat; assay type: ADME; conditions: in vivo; method in brief: as §3
[7] = Elimination half life in monkey liver microsomes incubated for 10 mins followed by potassium phosphate buffer addition and measured after 5 to 60 mins by LC-MS/MS analysis; assay type: ADME, Macaca mulatta, Microsome; conditions: rhesus monkey, read-out: beta t1/2; method in brief: as §2
[8] = Intrinsic hepatic clearance in monkey; assay type: ADME, Macaca mulatta; conditions: rhesus monkey, in vivo; method in brief: as §3
[9] = Intrinsic clearance in human liver microsomes assessed per mg of protein incubated for 10 mins followed by potassium phosphate buffer addition and measured after 5 to 60 mins by LC-MS/MS analysis; assay type: ADME, Microsome; conditions: read-out: CLH; method in brief: as §2
[10] = Elimination half life in human liver microsomes incubated for 10 mins followed by potassium phosphate buffer addition and measured after 5 to 60 mins by LC-MS/MS analysis; assay type: ADME, Microsome; conditions: read-out: beta t1/2; method in brief: as §2
[11] = molecular target: T1, Mitogen-activated protein kinase kinase kinase 14; test: Inhibition of NIK in human BEAS2B cells assessed as reduction in LPS-induced IL-6 level preincubated for 8 hrs followed by LPS stimulation and measured after 24 hrs by ELISA; assay type: cell-based
Method in brief: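 BEAS-2B cells were grown in DMEM with 10% FBS, seeded at 5000 cells/well, and cultured 24 h at 37 °C in 5% CO2. Compounds were given at 7 concentrations from 10 μM to 0.014 μM (3 replicate wells), with dexamethasone as positive control. After 8 h, LPS (20 μg/mL solution) was added for 24 h. Supernatant IL-6 was read by human IL-6 ELISA; two biological replicates.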
Target sequence in this assay (Q99558 whole entry, looked up, the tested form may be a part): as the sequence (Q99558 whole entry, the tested form may be a part) above

[12] = Intrinsic clearance in dog liver microsomes assessed as per mg of protein incubated for 10 mins followed by potassium phosphate buffer addition and measured after 5 to 60 mins by LC-MS/MS analysis; assay type: ADME, Canis lupus familiaris, Microsome; conditions: read-out: CLH; method in brief: as §2
[13] = Intrinsic clearance in monkey liver microsomes assessed as per mg of protein incubated for 10 mins followed by potassium phosphate buffer addition and measured after 5 to 60 mins by LC-MS/MS analysis; assay type: ADME, Macaca mulatta, Microsome; conditions: rhesus monkey, read-out: CLH; method in brief: as §2
[14] = Intrinsic clearance in rat liver microsomes assessed as per mg of protein incubated for 10 mins followed by potassium phosphate buffer addition and measured after 5 to 60 mins by LC-MS/MS analysis; assay type: ADME, Microsome; conditions: read-out: CLH; method in brief: as §2
[15] = Elimination half life in rat liver microsomes incubated for 10 mins followed by potassium phosphate buffer addition and measured after 5 to 60 mins by LC-MS/MS analysis; assay type: ADME, Microsome; conditions: read-out: beta t1/2; method in brief: as §2
[16] = molecular target: T1, Mitogen-activated protein kinase kinase kinase 14; test: Inhibition of NIK (unknown origin); method in brief: as §1
Target sequence in this assay (Q99558 whole entry, the tested form may be a part): as above

[17] = Intrinsic hepatic clearance in human; assay type: ADME; method in brief: as §3
[18] = molecular target: T1, Mitogen-activated protein kinase kinase kinase 14; test: Inhibition of recombinant N-terminal GST-fused human NIK (319 to 947 residues) expressed in baculovirus expression system assessed as residual activity at 1 uM incubated for 120 mins in presence of ATP by ADP-glo based luminescence assay relative to control
Target sequence in this assay (Q99558 whole entry, looked up, the tested form may be a part): as the sequence (Q99558 whole entry, the tested form may be a part) above

T-cell [19] = test: Growth inhibition of mouse T cells at 10 uM after 48 hrs by CCK8 assay; assay type: cell-based
Method in brief: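 Unstimulated mouse splenic T cells exposed to compound at 10 µM. Growth read by CCK-8 absorbance; […]. Mean ± SD, three independent experiments.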

CC(O)(C#Cc1cccc(Nc2ncnc3[nH]ccc23)c1)c1nccs1 (configuration not stated)
IC50 [1]: 1640 nM

CC(O)(C#Cc1ccc(N2CCNCC2)c(Nc2ncnc3[nH]ccc23)c1)c1nccs1 (configuration not stated)
inhibition at 1 µM (J774): 68%
IC50 [1]: 47.9 nM
inhibition at 2 µM (T-cell [2]): 39.9%
inhibition at 0.4 µM (T-cell [3]): 20.3%

CC(O)(C#Cc1ccc(N2CCOCC2)c(Nc2ncnc3sccc23)c1)c1nccs1 (configuration not stated)
IC50 [1]: 179 nM

CC(O)(C#Cc1ccc(N2CCN(S(=O)(=O)C3CC3)CC2)c(Nc2ncnc3[nH]ccc23)c1)c1nccs1 (configuration not stated)
inhibition at 1 µM (J774): 37.2%
IC50 [1]: 16.2 nM
inhibition at 2 µM (T-cell [2]): 32.3%
inhibition at 0.4 µM (T-cell [3]): 16.9%

CN(C)c1ccc(C#CC(C)(O)c2nccs2)cc1Nc1ncnc2[nH]ccc12 (configuration not stated)
IC50 [1]: 22.5 nM

CC(O)(C#Cc1ccc(N2CCOCC2)c(Nc2ncnc3[nH]ccc23)c1)c1cccs1 (configuration not stated)
IC50 [1]: 50.4 nM

CC(O)(C#Cc1ccc2c(c1)N(c1nc(N)ncc1Cl)CC2)c1nccs1 (configuration not stated)
half-life [4]: 7.22 min
CLH [5]: 276 mL/min/kg
CLH [6]: 254 mL/min/kg
inhibition at 1 µM (J774): 43.9%
half-life [7]: 6.66 min
CLH [8]: 300 mL/min/kg
microsomal CLint [9]: 40.8 µL/min/mg
half-life [10]: 33.9 min
inhibition [11]: Dose-dependent effect
IC50 [1]: 4.7 nM
inhibition at 2 µM (T-cell [2]): 59.6%
microsomal CLint [12]: 192 µL/min/mg
microsomal CLint [13]: 208 µL/min/mg
inhibition at 0.4 µM (T-cell [3]): 19%
microsomal CLint [14]: 141 µL/min/mg
half-life [15]: 9.82 min
Ki [16]: 0.4 nM
CLH [17]: 38.6 mL/min/kg

CN1CCC(Oc2ccc(C#CC(C)(O)c3nccs3)cc2Nc2ncnc3[nH]ccc23)CC1 (configuration not stated)
IC50 [1]: 705 nM

COCCN(C)c1ccc(C#CC(C)(O)c2nccs2)cc1Nc1ncnc2[nH]ccc12 (configuration not stated)
inhibition at 1 µM (J774): 48%
IC50 [1]: 72.4 nM
inhibition at 2 µM (T-cell [2]): 27.9%
inhibition at 0.4 µM (T-cell [3]): 13.3%

CC(O)(C#Cc1ccc(N2CCOCC2)c(Nc2ccnc3[nH]ccc23)c1)c1nccs1 (configuration not stated)
inhibition at 1 µM (J774): 60.4%
IC50 [1]: 6.59 nM
inhibition at 2 µM (T-cell [2]): 50.2%
inhibition at 0.4 µM (T-cell [3]): 19%

CC(O)(C#Cc1ccc(N2CCOCC2)c(Nc2ncnc3[nH]ccc23)c1)C1CCCC1 (configuration not stated)
IC50 [1]: 2240 nM

O=C(Nc1ccc(N2CCOCC2)c(Nc2ncnc3[nH]ccc23)c1)NC1CCCC1
Activity [18]: 76.4%

CC(O)(C#Cc1ccc(N2CCOCC2)c(Nc2ccnc(N)n2)c1)c1nccs1 (configuration not stated)
inhibition at 1 µM (J774): 58.5%
IC50 [1]: 11.4 nM
inhibition at 2 µM (T-cell [2]): 31.4%
inhibition at 0.4 µM (T-cell [3]): 27.4%

C[C@@H]1CN(c2ccc(C#CC(C)(O)c3nccs3)cc2Nc2ncnc3[nH]ccc23)CCN1 (some centres not stated)
IC50 [1]: 209 nM

CN(C)CCN(C)c1ccc(C#CC(C)(O)c2nccs2)cc1Nc1ncnc2[nH]ccc12 (configuration not stated)
IC50 [1]: 484 nM

CC(=O)N1CCN(c2ccc(C#CC(C)(O)c3nccs3)cc2Nc2ncnc3[nH]ccc23)CC1 (configuration not stated)
inhibition at 1 µM (J774): 29.3%
IC50 [1]: 17.8 nM
inhibition at 2 µM (T-cell [2]): 31.5%
inhibition at 0.4 µM (T-cell [3]): 16.2%

OC1(C#Cc2ccc(N3CCOCC3)c(Nc3ncnc4[nH]ccc34)c2)CCCCC1
IC50 [1]: 1270 nM

C[C@@](O)(C#Cc1ccc(N2CCOCC2)c(Nc2ncnc3[nH]ccc23)c1)c1nccs1
inhibition at 1 µM (J774): 100%
IC50 [1]: 12 nM
inhibition at 2 µM (T-cell [2]): 61.2%
inhibition at 0.4 µM (T-cell [3]): 37.6%
Activity (T-cell [19]): Toxic

CC(O)(C#Cc1ccc(N2CCOCC2)c(Nc2c(F)cnc3[nH]ccc23)c1)c1nccs1 (configuration not stated)
IC50 [1]: 1380 nM

CC(O)(C#Cc1ccc(N2CC3CC2CN3)c(Nc2ncnc3[nH]ccc23)c1)c1nccs1 (configuration not stated)
IC50 [1]: 200 nM

CCS(=O)(=O)N1CCN(c2ccc(C#CC(C)(O)c3nccs3)cc2Nc2ncnc3[nH]ccc23)CC1 (configuration not stated)
inhibition at 1 µM (J774): 34.5%
IC50 [1]: 8.22 nM
inhibition at 2 µM (T-cell [2]): 32.5%
inhibition at 0.4 µM (T-cell [3]): 14%

CC(C)(O)C#Cc1ccc(N2CCOCC2)c(Nc2ncnc3[nH]ccc23)c1
IC50 [1]: 2710 nM

C[C@](O)(C#Cc1ccc(N2CCOCC2)c(Nc2ncnc3[nH]ccc23)c1)c1nccs1
inhibition at 1 µM (J774): 74.3%
IC50 [1]: 136 nM
inhibition at 2 µM (T-cell [2]): 60.1%
inhibition at 0.4 µM (T-cell [3]): 39.5%
Activity (T-cell [19]): Non-Toxic

CC(O)(C#Cc1ccc(OC2CCOCC2)c(Nc2ncnc3[nH]ccc23)c1)c1nccs1 (configuration not stated)
inhibition at 1 µM (J774): 68.3%
IC50 [1]: 112 nM
inhibition at 2 µM (T-cell [2]): 42.9%
inhibition at 0.4 µM (T-cell [3]): 19.9%

CC(O)(C#Cc1ccc(N2CCOCC2)c(Nc2c(Cl)cnc3[nH]ccc23)c1)c1nccs1 (configuration not stated)
IC50 [1]: > 10000 nM

CN1CCN(c2ccc(C#CC(C)(O)c3nccs3)cc2Nc2ncnc3[nH]ccc23)CC1 (configuration not stated)
inhibition at 1 µM (J774): 78.5%
IC50 [1]: 78.3 nM
inhibition at 2 µM (T-cell [2]): 43.7%
inhibition at 0.4 µM (T-cell [3]): 33%

CC(O)(C#Cc1ccc(N2CCC(N3CCOCC3)CC2)c(Nc2ncnc3[nH]ccc23)c1)c1nccs1 (configuration not stated)
inhibition at 1 µM (J774): 57.7%
IC50 [1]: 15.3 nM
inhibition at 2 µM (T-cell [2]): 34.5%
inhibition at 0.4 µM (T-cell [3]): 32.2%

CC(O)(C#Cc1ccc(N2CCCC2)c(Nc2ncnc3[nH]ccc23)c1)c1nccs1 (configuration not stated)
IC50 [1]: 107 nM

CC(O)(C(=O)Nc1ccc(N2CCOCC2)c(Nc2ncnc3[nH]ccc23)c1)c1nccs1 (configuration not stated)
IC50 [1]: 1400 nM

O=C(Nc1ccc(N2CCOCC2)c(Nc2ncnc3[nH]ccc23)c1)C1CCCC1
Activity [18]: 77.3%

OC1(C#Cc2ccc(N3CCOCC3)c(Nc3ncnc4[nH]ccc34)c2)CCCC1
IC50 [1]: 645 nM

C[C@H]1CN(c2ccc(C#CC(C)(O)c3nccs3)cc2Nc2ncnc3[nH]ccc23)CCN1 (some centres not stated)
inhibition at 1 µM (J774): 62.9%
IC50 [1]: 69.2 nM
inhibition at 2 µM (T-cell [2]): 49.5%
inhibition at 0.4 µM (T-cell [3]): 38%

CCN1CCN(c2ccc(C#CC(C)(O)c3nccs3)cc2Nc2ncnc3[nH]ccc23)CC1 (configuration not stated)
inhibition at 1 µM (J774): 67.4%
IC50 [1]: 34.5 nM
inhibition at 2 µM (T-cell [2]): 33.7%
inhibition at 0.4 µM (T-cell [3]): 24.1%

CC(O)(C#Cc1ccc(N2CCOCC2)c(Nc2ncnc3[nH]ncc23)c1)c1nccs1 (configuration not stated)
inhibition at 1 µM (J774): 35.9%
IC50 [1]: 8.63 nM
inhibition at 2 µM (T-cell [2]): 24.7%
inhibition at 0.4 µM (T-cell [3]): 14.8%

CN1CCCN(c2ccc(C#CC(C)(O)c3nccs3)cc2Nc2ncnc3[nH]ccc23)CC1 (configuration not stated)
inhibition at 1 µM (J774): 67.3%
IC50 [1]: 60.1 nM
inhibition at 2 µM (T-cell [2]): 47.7%
inhibition at 0.4 µM (T-cell [3]): 35.5%
